# According to ChEMBL document CHEMBL1135218, “Structure-based design, synthesis, and biological evaluation of irreversible human rhinovirus 3C protease inhibitors. Part 7: structure-activity studies of bicyclic 2-pyridone-containing peptidomimetics” (Bioorg Med Chem Lett, 2002):
# Assays:
# [1] = system: HeLa; assay: Cytotoxic concentration against uninfected H1HeLa cell line; assay type: functional; conditions: Homo sapiens
# [2] = target: T1, Human rhinovirus A protease (Human rhinovirus sp.) (UniProt Q4U254); assay: The compound was tested for the inhibitory activity against human rhinovirus-14 3C Protease
# T1 sequence (whole entry): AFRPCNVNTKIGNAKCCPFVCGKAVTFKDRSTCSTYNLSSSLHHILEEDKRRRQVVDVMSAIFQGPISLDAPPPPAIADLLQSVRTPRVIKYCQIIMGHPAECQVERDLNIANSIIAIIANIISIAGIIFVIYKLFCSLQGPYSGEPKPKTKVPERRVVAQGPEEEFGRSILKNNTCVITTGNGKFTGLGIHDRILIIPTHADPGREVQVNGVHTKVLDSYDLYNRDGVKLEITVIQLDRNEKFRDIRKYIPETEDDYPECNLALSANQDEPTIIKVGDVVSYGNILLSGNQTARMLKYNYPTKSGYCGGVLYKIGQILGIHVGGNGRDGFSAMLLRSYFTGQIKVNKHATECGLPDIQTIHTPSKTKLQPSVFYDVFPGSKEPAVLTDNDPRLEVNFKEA
# In short: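 HRV-14 3C protease was exposed to the irreversible inhibitor. Inactivation was expressed as the second-order rate constant kobs/[I] in M-1 s-1.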
# [3] = system: HeLa; assay: Compound was tested for the antirhinoviral activity against human rhinovirus (HRV-14) infected H1HeLa cells; assay type: functional, cell-based
# [4] = system: HeLa; assay: (§1) Tested for antirhinoviral activity of compound against HRV 25 infected H1HeLa cells; Cytotoxicity at > 10 uM; assay type: functional; conditions: Homo sapiens
# [5] = system: HeLa; assay: (§2) Tested for antirhinoviral activity of compound against HRV 14 infected H1HeLa cells; Cytotoxicity at > 10 uM; assay type: functional, cell-based; conditions: Homo sapiens
# [6] = system: HeLa; assay: (§3) Tested for antirhinoviral activity of compound against HRV 2 infected H1HeLa cells; Cytotoxicity at > 10 uM; assay type: functional, cell-based; conditions: Homo sapiens
# [7] = system: HeLa; assay: (§4) Tested for antirhinoviral activity of compound against HRV 16 infected H1HeLa cells; Cytotoxicity at > 10 uM; assay type: functional, cell-based; conditions: Homo sapiens
# [8] = system: HeLa; assay: (§5) Tested for antirhinoviral activity of compound against HRV 39 infected H1HeLa cells; Cytotoxicity at > 10 uM; assay type: functional; conditions: Homo sapiens
# [9] = system: HeLa; assay: (§6) Tested for antirhinoviral activity of compound against HRV 3 infected H1HeLa cells; Cytotoxicity at > 10 uM; assay type: functional, cell-based; conditions: Homo sapiens
# [10] = system: HeLa; assay: as §6; assay type: functional; conditions: Homo sapiens
# [11] = system: HeLa; assay: as §4; assay type: functional; conditions: Homo sapiens
# [12] = system: HeLa; assay: as §5; assay type: functional, cell-based; conditions: Homo sapiens
# [13] = system: HeLa; assay: as §1; assay type: functional, cell-based; conditions: Homo sapiens
# [14] = system: HeLa; assay: (§7) Tested for antirhinoviral activity of compound against HRV 87 infected H1HeLa cells; Cytotoxicity at > 10 uM; assay type: functional, cell-based; conditions: Homo sapiens
# [15] = system: HeLa; assay: (§8) Tested for antirhinoviral activity of compound against HRV 10 infected H1HeLa cells; Cytotoxicity at > 10 uM; assay type: functional; conditions: Homo sapiens
# [16] = system: HeLa; assay: as §2; assay type: functional; conditions: Homo sapiens
# [17] = system: HeLa; assay: as §8; assay type: functional, cell-based; conditions: Homo sapiens
# [18] = system: HeLa; assay: as §3; assay type: functional; conditions: Homo sapiens
# [19] = system: HeLa; assay: as §7; assay type: functional; conditions: Homo sapiens
# [20] = system: HeLa; assay: Tested for antirhinoviral activity of compound against HRV 9 infected H1HeLa cells; Cytotoxicity at > 10 uM; assay type: functional; conditions: Homo sapiens
# [21] = system: HeLa; assay: Tested for antirhinoviral activity of compound against HRV 9 infected H1HeLa cells; assay type: functional, cell-based; conditions: Homo sapiens
smiles,measurement,setting,value
CCOC(=O)/C=C/[C@H](CCC(N)=O)NC(=O)[C@@H]1CCc2ccc(NC(=O)OCc3ccccc3)c(=O)n21,CC50,[1],> 100 µM
same,K obs / 1,[2],4540 M⁻¹ s⁻¹
same,EC50,[3],9 µM
CCOC(=O)/C=C/[C@H](C[C@@H]1CCNC1=O)NC(=O)[C@@H]1CCc2ccc(NC(=O)c3cc(C)on3)c(=O)n21,EC90,[4],616 nM
same,EC50,[5],162 nM
same,EC50,[6],37 nM
same,EC50,[7],72 nM
same,EC90,[8],152 nM
same,EC50,[9],43 nM
same,EC90,[10],133 nM
same,CC50,[1],> 10 µM
same,EC90,[11],303 nM
same,K obs / 1,[2],177000 M⁻¹ s⁻¹
same,EC50,[12],16 nM
same,EC50,[13],162 nM
same,EC50,[14],58 nM
same,EC90,[15],175 nM
same,EC90,[16],298 nM
same,EC50,[17],41 nM
same,EC90,[18],119 nM
same,EC50,[3],0.162 µM
same,EC90,[19],110 nM
same,EC90,[20],257 nM
same,EC50,[21],121 nM
CCOC(=O)/C=C/[C@H](CCC(N)=O)NC(=O)[C@@H]1CS[C@H]2CC[C@H](NC(=O)OCc3ccccc3)C(=O)N21,CC50,[1],> 10 µM
same,K obs / 1,[2],26 M⁻¹ s⁻¹
same,EC50,[3],> 10 µM
CCOC(=O)/C=C/[C@H](CCC(N)=O)NC(=O)[C@H](Cc1ccccc1)n1cccc(NC(=O)OCc2ccccc2)c1=O,CC50,[1],50 µM
same,K obs / 1,[2],114000 M⁻¹ s⁻¹
same,EC50,[3],0.033 µM
CCOC(=O)/C=C/[C@H](CCC(N)=O)NC(=O)Cn1cccc(NC(=O)OCc2ccccc2)c1=O,CC50,[1],> 10 µM
same,K obs / 1,[2],348 M⁻¹ s⁻¹
same,EC50,[3],> 10 µM
